Structures are written as SMILES. The source made the active and inactive calls.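 Rule for the calls: active = fitted dose response curve and peak inhibition of the Kir2.1 potassium channel above 30% at some dose; inactive = no dose response or no inhibition at any dose.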

Sequence of Inward rectifier potassium channel 2 (Mus musculus) (P35561 whole entry, looked up): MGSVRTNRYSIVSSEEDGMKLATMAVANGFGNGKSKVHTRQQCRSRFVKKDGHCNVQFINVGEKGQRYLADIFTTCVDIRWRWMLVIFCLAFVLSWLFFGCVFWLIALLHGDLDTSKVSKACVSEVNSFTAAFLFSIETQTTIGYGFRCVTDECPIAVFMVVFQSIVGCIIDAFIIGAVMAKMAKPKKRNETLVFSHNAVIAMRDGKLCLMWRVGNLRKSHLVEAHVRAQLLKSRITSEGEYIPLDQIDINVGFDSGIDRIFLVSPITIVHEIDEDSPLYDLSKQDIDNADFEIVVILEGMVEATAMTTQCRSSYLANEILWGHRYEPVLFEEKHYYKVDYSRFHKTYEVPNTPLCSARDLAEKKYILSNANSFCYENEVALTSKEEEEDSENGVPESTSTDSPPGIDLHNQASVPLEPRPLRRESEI

This assay concerns the target Inward rectifier potassium channel 2 (Mus musculus) (UniProt P35561). Put plainly: off-target blockade of inward rectifier Kir2.1 – cell-based, FluxOR thallium flux, CRC round 3, selectivity assay for KCNK9 inhibitor project, SAR follow-up (AID 588760). Conditions: Kir2.1-expressing cells, 20 min; series mostly up to 30 µM; thallium flux ratio, lower = inhibition: at the top concentration. The method, boiled down:
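Material: FluxOR-loaded Kir2.1 HEK293 cells | Times: 90 min dye load, 20 min compound, RT | Technique: Kinetic fluorescence of thallium-sensitive dye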
Turning to `CC(c1cccc2ccccc12)n1c(-c2ccco2)n[nH]c1=S` (stereo unspecified), the “thallium flux ratio, lower = inhibition” value is 1.43 (inactive).
`CC(C1CC2CCC1C2)n1c(SCC(=O)c2ccc3c(c2)OCO3)nnc1-c1ccco1` (stereo unspecified): the “thallium flux ratio, lower = inhibition” value was 1.49 (inactive).
Consider `CC(C1CC2CCC1C2)n1c(SCC(=O)c2ccc(Cl)c(Cl)c2)nnc1-c1ccco1` (stereo unspecified), for which the “thallium flux ratio, lower = inhibition” value was 1.98 (inactive).
In the case of `S=c1[nH]nc(-c2ccco2)n1CC1CC2CCC1C2` (stereo unspecified), the “thallium flux ratio, lower = inhibition” value was 1.13 (inactive).
On to `CC(C)c1ccccc1C(=O)Nc1cccc(NC(=O)c2ccccc2OC(F)(F)F)c1`, for which the “thallium flux ratio, lower = inhibition” value was 1.83 (inactive).
For the compound `CC(C1CC2CCC1C2)n1c(SCC#N)nnc1-c1cccs1` (stereo unspecified), the “thallium flux ratio, lower = inhibition” value was 1.26 (inactive).
For `CC(C1CC2CCC1C2)n1c(-c2ccc(N(C)C)cc2)n[nH]c1=S` (stereo unspecified), the result was inactive.
On to `CC(C1CC2CCC1C2)n1c(-c2cccnc2)n[nH]c1=S` (stereo unspecified), for which the “thallium flux ratio, lower = inhibition” value was 1.93 (inactive).
Still for that read-out and setting: next, `CC(C1C2CCC1CC2)n1c(-c2ccco2)n[nH]c1=S` (stereo unspecified): 1.4 (inactive); `CC(C1CC2CCC1C2)n1c(-c2ccco2)nnc1C(F)(F)F` (stereo unspecified): 1.18 (inactive).
`COc1ccc(C(=O)CSc2nnc(-c3ccco3)n2C(C)C2CC3CCC2C3)cc1OC` (stereo unspecified): the “thallium flux ratio, lower = inhibition” value is 1.32 (inactive).
For `CSc1nnc(-c2ccco2)n1C(C)C1CC2CCC1C2` (stereo unspecified), the “thallium flux ratio, lower = inhibition” value was 0.744 (inactive).
On the same count and under the same terms, next, `CC(C1CC2CCC1C2)n1c(-c2cccn2C)n[nH]c1=S` (stereo unspecified): 1.64 (inactive); `CC(C1CC2CCC1C2)n1c(SC(F)F)nnc1-c1ccco1` (stereo unspecified): 0.755 (inactive).
Consider `CC(C1CC2CCC1C2)n1cnnc1-c1ccco1` (stereo unspecified), for which the “thallium flux ratio, lower = inhibition” value was 1.88 (inactive).
Same read-out and setting: next, `CC(C1CC2CCC1C2)n1c(-c2cccs2)n[nH]c1=S` (stereo unspecified): 1.23 (inactive).
On to `CC(C1CC2CCC1C2)n1c(SCc2ccccc2)nnc1-c1ccco1` (stereo unspecified), for which the “thallium flux ratio, lower = inhibition” value was 1.08 (inactive).
Turning to `COc1cc(OC)cc(-c2n[nH]c(=S)n2C(C)C2CC3CCC2C3)c1` (stereo unspecified), the “thallium flux ratio, lower = inhibition” value was 1.79 (inactive).
The same measure, in the same setting: next, `CC(C1CC2CCC1C2)n1c(-c2ccco2)n[nH]c1=O` (stereo unspecified): 1.56 (inactive); `CC(C)Oc1ccccc1C(=O)Nc1cccc(NC(=O)c2ccccc2OC(F)(F)F)c1`: 1.86 (inactive).
Consider `C[C@@H](C1CCCCC1)n1c(-c2ccco2)n[nH]c1=S`, for which the “thallium flux ratio, lower = inhibition” value was 1.59 (inactive).

Source of the values: PubChem BioAssay AID588760 (Johns Hopkins Ion Channel Center, 2011).
